Measured values taken from ChEMBL document CHEMBL3124836, “Pyrano-isoflavans from Glycyrrhiza uralensis with antibacterial activity against Streptococcus mutans and Porphyromonas gingivalis” (2014).
Values after ≈ are worked out from the molar mass of the structure shown.

Columns and labels:
Assay type in all cases: functional
[1] = test system: Porphyromonas gingivalis; assay: Antibacterial activity against Porphyromonas gingivalis ATCC 33277 after 24 hrs by microbroth dilution assay; details: ATCC 33277, 24 h
Summary of the method: (§1)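 EtOH stocks tested as a 2-fold series (200–0.78 μg/mL) mixed with an equal volume of overnight culture diluted to OD660 0.2. Medium was THB plus hemin 10 μg/mL and vitamin K 10 μg/mL. P. gingivalis was run anaerobically (N2/H2/CO2 80/10/10) and S. mutans aerobically. After 24 h at 37 °C growth was read visually; MIC was the lowest concentration without growth. Three independent experiments.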

[2] = test system: Porphyromonas gingivalis; assay: Bactericidal activity against Porphyromonas gingivalis ATCC 33277 after 3 days; details: ATCC 33277, 72 h
Summary of the method: (§2)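 From microbroth wells without visible growth after 24 h, aliquots were spread on THB agar and incubated 3 days at 37 °C. MBC was the lowest concentration giving no colony formation. Three independent experiments.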

[3] = test system: Streptococcus mutans; assay: Antibacterial activity against Streptococcus mutans ATCC 35668 after 24 hrs by microbroth dilution assay; details: ATCC 35668, 24 h; summary of the method: as §1
[4] = test system: Streptococcus mutans; assay: Bactericidal activity against Streptococcus mutans ATCC 35668 after 3 days; details: ATCC 35668, 72 h; summary of the method: as §2

Compound | MIC [1] [mg/L] | MIC [3] [mg/L] | MBC [2] [mg/L] | MBC [4] [mg/L]
COc1c(CC=C(C)C)c(O)cc2c1C[C@H](C1=CC(=O)C(O)=C(CC=C(C)C)C1=O)CO2 | 25 (≈ 57 µM) | > 200 | 25 (≈ 57 µM) | > 200
COc1c2c(cc3c1C[C@H](c1ccc(O)c(CC=C(C)C)c1O)CO3)OC(C)(C)C=C2 | 6.25 (≈ 14.8 µM) | 25 (≈ 59.2 µM) | 6.25 (≈ 14.8 µM) | > 200
COc1c(CC=C(C)C)c(O)cc2c1C[C@H](c1ccc3c(c1O)C=CC(C)(C)O3)CO2 | 12.5 (≈ 29.6 µM) | 12.5 (≈ 29.6 µM) | 12.5 (≈ 29.6 µM) | 12.5 (≈ 29.6 µM)
COc1c(CC=C(C)C)c(O)cc2c1[C@@H]1Oc3c(ccc(O)c3CC=C(C)C)[C@@H]1CO2 | 50 (≈ 118 µM) | 200 (≈ 473 µM) | 50 (≈ 118 µM) | > 200
COc1cc2occ(-c3ccc(O)cc3)c(=O)c2c(O)c1CC=C(C)C [GANCAONIN G] | 200 (≈ 568 µM) | > 200 | 200 (≈ 568 µM) | > 200
COc1c2c(cc3oc(=O)c4c5ccc(O)cc5oc4c13)OC(C)(C)CC2 [ISOGLYCYROL] | 200 (≈ 546 µM) | > 200 | 200 (≈ 546 µM) | > 200
CC1(C)S[C@@H]2[C@H](NC(=O)Cc3ccccc3)C(=O)N2[C@H]1C(=O)O [PENICILLIN G] | – | 0.05 (≈ 0.15 µM) | – | 1.56 (≈ 4.67 µM)

The next lines start with results.

MIC [1] [mg/L] | MIC [3] [mg/L] | Compound | MBC [2] [mg/L] | MBC [4] [mg/L]
6.25 (≈ 14.8 µM) | 6.25 (≈ 14.8 µM) | COc1c(CC=C(C)C)c(O)cc2c1C[C@H](c1ccc(O)c3c1OC(C)(C)C=C3)CO2 | 6.25 (≈ 14.8 µM) | 6.25 (≈ 14.8 µM)
3.12 (≈ 7.36 µM) | 12.5 (≈ 29.4 µM) | COc1c(CC=C(C)C)c(O)cc2c1C[C@H](c1ccc(O)c(CC=C(C)C)c1O)CO2 [LICORICIDIN] | 3.12 (≈ 7.36 µM) | 25 (≈ 58.9 µM)
1.56 (≈ 3.51 µM) | – | CN(C)[C@@H]1C(O)=C(C(N)=O)C(=O)[C@@]2(O)C(O)=C3C(=O)c4c(O)cccc4[C@@](C)(O)[C@H]3C[C@@H]12 [TETRACYCLINE] | 12.5 (≈ 28.1 µM) | –
